The source of these data is ChEMBL document CHEMBL2440116, “Structure-activity relationships of 2-aminothiazoles effective against Mycobacterium tuberculosis” (Bioorg Med Chem, 2013).

≈ marks a conversion by molar mass, not a printed value.

Series [1] in a line: Therapeutic index, ratio of EC50 for african green monkey Vero cells to MIC for Mycobacterium tuberculosis H37Rv. It counts as cell-based. Particulars: read-out: TI; call rule not given here.
The next series concerns Vero. The experiment in a line: Cytotoxicity against african green monkey Vero cells after 72 hrs by MTT assay. Type of series: cell-based. The settings on record: Chlorocebus sabaeus. In short, it runs like this: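 Vero (CCL-81) cells in MEM with 10% FBS, penicillin-streptomycin and Glutamax, seeded at 3.0×10⁴ per well and left to adhere overnight. Compounds added from DMSO at final 100–0.16 μM, triplicate, for 72 h at 37 °C, 4.5% CO2. Then MTT 1.0 mg/mL in phenol-red-free RPMI for 3 h, formazan dissolved in isopropanol, A570 minus A690. Viability taken relative to DMSO control; EC50 from dose-response curves.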
Background: Formazan colour is commonly taken as a measure of viable cells.

The subject of series [2] is Mycobacterium tuberculosis. The series can be described thus: Antitubercular activity against Mycobacterium tuberculosis H37Rv in GAST media with glycerol and alanine after 7 to 14 days by broth microdilution method. Type of series: functional.
Series [3] relates to Mycobacterium tuberculosis. The experiment in a line: Antitubercular activity against Mycobacterium tuberculosis H37Rv in Middlebrook 7H9 broth with butyrate after 7 to 14 days by broth microdilution method. Type of series: functional. For orientation: Broth dilution looks for growth in wells or tubes with falling amounts of substance.
For series [4], the system named is Mycobacterium tuberculosis. The series can be described thus: Antitubercular activity against Mycobacterium tuberculosis H37Rv in Middlebrook 7H9 broth with glucose after 7 to 14 days by broth microdilution method. Type of series: functional. In short, it runs like this:
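Broth microdilution of H37Rv in 7H9 with 0.8 g/L NaCl, 5 g/L BSA fraction V, 4 g/L glucose and 0.05% Tyloxapol. Run in quadruplicate from DMSO stocks with DMSO controls; isoniazid positive control.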

The subject of another series is Liver. The experiment in a line: Half life in CD-1 mouse liver microsomes. Type of series: ADME, Microsome. An outline of the steps:
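CD-1 mouse liver microsomes; compound from 2 mM DMSO stock in 0.1 M sodium phosphate pH 7.4 with NADPH, preincubated 5 min at 37 °C before microsomes added. Aliquots taken at 0–60 min and quenched with ice-cold acetonitrile, run in duplicate. Minus-NADPH control sampled at 0 and 60 min. Remaining parent measured by isocratic C8 HPLC with UV at 220 nm.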
(Liver microsomes are vesicles of endoplasmic reticulum, rich in cytochrome P450 enzymes.)

Series [5] deals with Liver microsomes. The experiment in a line: Drug metabolism in human liver microsomes. It counts as ADME, Microsome.
The test system of series [6] is Liver microsomes. The experiment in a line: Half life in human liver microsomes. Type of series: ADME, Microsome.
Series [7] in a line: Solubility of the compound. Type of series: physicochemical.

Turning to `CC(=O)c1cccc(C(=O)Nc2nc(-c3ccccn3)cs2)c1`, in [1], the selectivity ratio was 4. In addition, in the series on Vero, the concentration for a half-maximal effect (EC50) (as a rule, the concentration at which the effect is half-maximal) turned out to be 1.5 µM. Also, the MIC99 (usually the lowest concentration that inhibits either 99% of growth or 99% of the strains tested, depending on the study) in [2] was 0.098 µM (≈ 0.0317 µg/mL); in series [3], 0.19 µM (≈ 0.0614 µg/mL); in [4], 0.39 µM (≈ 0.126 µg/mL).

Consider `Cc1ccc(C(=O)Nc2nc(-c3ccccn3)cs2)cc1`, for which the selectivity ratio in series [1] is 27. For the same molecule, a half-maximal effect in the series on Vero (EC50) was put at 10.5 µM. Moreover, the MIC99 in [2] stood at 0.098 µM (≈ 0.0289 µg/mL); in series [3], 0.19 µM (≈ 0.0561 µg/mL); in [4], 0.39 µM (≈ 0.115 µg/mL).

With `O=C(Nc1nc(-c2ccccn2)cs1)c1c(F)cccc1F`, in [1], the selectivity ratio came to 4. This molecule also gave an EC50 in the series with Vero of 3.2 µM. In addition, the MIC99 in series [2] amounted to 0.19 µM (≈ 0.0603 µg/mL); in series [3], 0.78 µM (≈ 0.248 µg/mL); in [4], 0.78 µM (≈ 0.248 µg/mL).

For `O=C(Nc1nc(-c2ccccn2)cs1)c1cccc(Br)c1`, the t1/2 with Liver worked out at 11 min. Further, the EC50 in the series with Vero is 16.1 µM. The MIC99 worked out at 0.049 µM (≈ 0.0177 µg/mL) in [2], 0.024 µM (≈ 0.00865 µg/mL) in [3] and 0.098 µM (≈ 0.0353 µg/mL) in series [4].

As for `O=C(Nc1nc(-c2ccccn2)cs1)c1cc(F)cc(F)c1`, in series [1], the selectivity ratio came to 8. In the series with Vero, this molecule returned a concentration for a half-maximal effect (EC50) of 1.5 µM. Moreover, the MIC99 in series [2] amounted to 0.049 µM (≈ 0.0155 µg/mL); in [3] it was 0.098 µM (≈ 0.0311 µg/mL); in [4], 0.19 µM (≈ 0.0603 µg/mL).

Regarding `O=C(Nc1nc(-c2ccccn2)cs1)c1ccccc1`, the selectivity ratio in series [1] was 18. The 50% effective concentration (EC50) in the series with Vero was found to be 7.1 µM. Besides, the MIC99 turned out to be 0.19 µM (≈ 0.0535 µg/mL) in series [2], 0.19 µM (≈ 0.0535 µg/mL) in series [3] and 0.39 µM (≈ 0.11 µg/mL) in series [4].

In the series with Liver, `COc1ccc(C(=O)Nc2nc(-c3ccccn3)cs2)cc1` registered a t1/2 of 16 min. For the same molecule, the selectivity ratio in [1] worked out at 24. The same molecule registered an EC50 with Vero of 9.2 µM. Besides, the MIC99 in [2] was 0.098 µM (≈ 0.0305 µg/mL); in series [3], 0.19 µM (≈ 0.0592 µg/mL); in [4], 0.39 µM (≈ 0.121 µg/mL).

Take `O=C(Nc1nc(-c2ccccn2)cs1)c1cccc(F)c1`: in series [1], the selectivity ratio was 3. Besides, the midpoint of the response in the series with Vero, the EC50, lay at 1.2 µM. The values for the MIC99 in series [2], in series [3] and in [4] were 0.049 µM (≈ 0.0147 µg/mL), 0.098 µM (≈ 0.0293 µg/mL) and 0.19 µM (≈ 0.0569 µg/mL), respectively.

`O=C(Nc1nc(-c2ccccn2)cs1)c1ccc(Br)cc1` yielded a t1/2 with Liver of 6.8 min. The molecule also yielded a concentration giving a half-maximal response (EC50) in the series with Vero of 4.7 µM. Besides, the MIC99 is 0.049 µM (≈ 0.0177 µg/mL) in [2], 0.098 µM (≈ 0.0353 µg/mL) in series [3] and 0.19 µM (≈ 0.0684 µg/mL) in series [4].

Turning to `O=C(Nc1nc(-c2ccccn2)cs1)c1cccc(F)c1F`, the selectivity ratio in series [1] amounted to 18. This molecule displayed an EC50 with Vero of 7.2 µM. Moreover, the MIC99 was 0.098 µM (≈ 0.0311 µg/mL) in series [2], 0.19 µM (≈ 0.0603 µg/mL) in series [3] and 0.39 µM (≈ 0.124 µg/mL) in [4].

In the case of `Cc1cccc(C(=O)Nc2nc(-c3ccccn3)cs2)c1`, the t1/2 with Liver came to 6.7 min. For the same molecule, the selectivity ratio in series [1] amounted to 11. In addition, the response with Vero was half-maximal at 4.1 µM (EC50). Also, the figures for the MIC99 in series [2], in [3] and in series [4] were 0.049 µM (≈ 0.0145 µg/mL), 0.049 µM (≈ 0.0145 µg/mL) and 0.19 µM (≈ 0.0561 µg/mL), respectively.

As for `O=C(Nc1nc(-c2ccccn2)cs1)c1cccc(OCc2ccccc2)c1`, the selectivity ratio in series [1] worked out at 32. Also, the half-maximal effective concentration (EC50) in the series on Vero turned out to be 14.4 µM. Also, the MIC99 in series [2] was 0.19 µM (≈ 0.0736 µg/mL); in series [3] it was 0.049 µM (≈ 0.019 µg/mL); in series [4] it was 0.39 µM (≈ 0.151 µg/mL).

As for `O=C(Nc1nc(-c2ccccn2)cs1)c1cccc(Cl)c1`, the Drug metabolism entry in the series on Liver microsomes [5] was “Active”. The t1/2 is on record as 28 min with Liver microsomes [6] and 19 min in the series with Liver. For the same molecule, the selectivity ratio in series [1] is 30. The same molecule showed an EC50 in the series on Vero of 7 µM. In addition, the figures for the MIC99 in [2], in [3] and in [4] were 0.049 µM (≈ 0.0155 µg/mL), 0.024 µM (≈ 0.00758 µg/mL) and 0.19 µM (≈ 0.06 µg/mL), respectively.

Regarding `O=C(Nc1nc(-c2ccccn2)cs1)c1ccccn1`, the selectivity ratio in [1] was 0.9. Moreover, the midpoint of the response in the series with Vero, the EC50, lay at 5.4 µM. Also, the values for the MIC99 in series [2], in series [3] and in [4] were 1.6 µM (≈ 0.452 µg/mL), 3.1 µM (≈ 0.875 µg/mL) and 6.3 µM (≈ 1.78 µg/mL), respectively.

With `COc1ccccc1C(=O)Nc1nc(-c2ccccn2)cs1`, the selectivity ratio in [1] was determined as 7. This molecule also showed an EC50 with Vero of 43.5 µM. The values for the MIC99 in series [2], in series [3] and in series [4] were 1.6 µM (≈ 0.498 µg/mL), 3.1 µM (≈ 0.965 µg/mL) and 6.3 µM (≈ 1.96 µg/mL), respectively.

Turning to `O=C(Nc1nc(-c2ccccn2)cs1)c1ccccc1OCc1ccccc1`, in series [7], the solubility entry was “Insoluble”. For the same molecule, the figures for the MIC99 in series [2], in series [3] and in series [4] were 50 µM (≈ 19.4 µg/mL), over 50 µM and over 50 µM, respectively.

`O=C(Nc1nc(-c2ccccn2)cs1)c1cc(F)ccc1F`: the selectivity ratio in series [1] was determined as 8. This molecule also came in with a concentration giving a half-maximal response (EC50) with Vero of 3.3 µM. Further, the MIC99 in [2] was 0.098 µM (≈ 0.0311 µg/mL); in [3] it was 0.19 µM (≈ 0.0603 µg/mL); in [4], 0.39 µM (≈ 0.124 µg/mL).

Take `CC(=O)c1ccccc1C(=O)Nc1nc(-c2ccccn2)cs1`: the selectivity ratio in [1] came to 7. Besides, the EC50 in the series on Vero was 86.7 µM. In addition, the MIC99 in series [2] came out at 3.13 µM (≈ 1.01 µg/mL); in series [3], 12.5 µM (≈ 4.04 µg/mL); in [4], 12.5 µM (≈ 4.04 µg/mL).

As to `Cc1ccccc1C(=O)Nc1nc(-c2ccccn2)cs1`, the selectivity ratio in series [1] is 16. In the series on Vero, this molecule yielded an EC50 of 6.3 µM. Moreover, the MIC99 in [3] came to 0.19 µM (≈ 0.0561 µg/mL); in [4], 0.39 µM (≈ 0.115 µg/mL).
